Shown are actives, neighbours in structure and some others; about 4.1% of the full set was active somewhere.
Cl transport mod – modulates chloride dependent transport by human KCC2. Q9H2X9. KCC2 cells, thallium flux FluoZin-2 fluorescence. B-score of Tl+ flux slope (higher = more flux/activation; lower = inhibition) at 10 µM. hit rate 2.2% among 190,000. AID 1456;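 active = thallium flux slope and its plate-corrected score both differing from the plate sample mean at a set confidence after two filtering rounds, in either direction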;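 note: slope of fluorescence scaled to starting intensity during 10 to 20 s after thallium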
KCNQ1 act – potentiates or activates the human KCNQ1 potassium channel | P51787 | CHO-K1 KCNQ1, thallium flux FluxOR fluorescence; hits give high values | B-score at 10 µM | hit rate 0.35% among 310,000;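 active = fluorescence ratio B-score, a plate-corrected score, at least three library SD, with initial intensity B-score within 5 SD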
Target sequence (P51787 whole entry, looked up): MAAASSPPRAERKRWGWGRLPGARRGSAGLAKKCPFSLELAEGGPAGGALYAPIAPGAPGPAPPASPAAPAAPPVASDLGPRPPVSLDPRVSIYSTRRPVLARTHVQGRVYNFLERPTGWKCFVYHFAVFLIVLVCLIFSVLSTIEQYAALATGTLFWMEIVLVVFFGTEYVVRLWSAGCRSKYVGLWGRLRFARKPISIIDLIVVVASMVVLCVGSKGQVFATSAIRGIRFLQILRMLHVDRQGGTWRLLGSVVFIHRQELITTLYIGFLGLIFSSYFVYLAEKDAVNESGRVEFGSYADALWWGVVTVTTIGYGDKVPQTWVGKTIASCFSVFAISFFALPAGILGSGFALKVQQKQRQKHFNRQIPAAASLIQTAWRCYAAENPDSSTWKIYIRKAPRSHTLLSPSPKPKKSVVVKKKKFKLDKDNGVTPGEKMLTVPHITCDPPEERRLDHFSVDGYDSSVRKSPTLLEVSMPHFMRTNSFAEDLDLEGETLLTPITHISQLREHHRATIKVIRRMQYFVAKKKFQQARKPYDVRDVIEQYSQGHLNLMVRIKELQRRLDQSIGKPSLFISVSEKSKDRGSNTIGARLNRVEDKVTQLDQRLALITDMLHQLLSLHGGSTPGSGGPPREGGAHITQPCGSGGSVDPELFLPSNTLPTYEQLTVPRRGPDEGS
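assay system = CHO-K1 cells stably expressing KCNQ1 | medium = assay buffer, equal DMSO in all wells | timing = 37 °C overnight plating, 90-min dark dye load, 20-min compound pretreatment | measured by = kinetic FluxOR thallium fluorescence, 10-s 1-Hz baseline, 110-s post-stimulus read | measure = fluorescence change relative to baseline, converted to B score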
KCNQ1 inh – human KCNQ1 channel inhibition; P51787; CHO-K1 KCNQ1, FluxOR thallium flux fluorescence; hits give high values; B-score at 10 µM; hit rate 1.3% among 310,000; AID 2642;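 active = compounds whose thallium flux B-score, printed positive for inhibition, exceeds three library SD while starting fluorescence stays within three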;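 note: channel opened by potassium depolarization with thallium stimulus after 20 min compound exposure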
KCNK9 inh – blocks the human KCNK9 two-pore domain potassium channel; Q9NPC2; HEK293 KCNK9, FluxOR thallium flux fluorescence; hits give low values; B-score at 10 µM; hit rate 1.2% among 310,000; AID 488922;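 active = ratio B-score over 3 SD below the library mean, with starting fluorescence within 5 SD of its mean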;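 note: negative B-score means less thallium flux so channel inhibition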
KCNK3 inh – human KCNK3 channel inhibition, primary screen; B-score at 10 µM; CHO-KCNK3 thallium flux, FluxOR fluorescence; hits give low values; hit rate 0.84% among 340,000;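 active = B-score under library mean minus 4 SD, starting fluorescence ratio at most library mean plus 5 SD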;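 note: more negative B-score means stronger inhibition of thallium flux through KCNK3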
hERG protect – hERG (human) protection from proarrhythmic block; activation (rescue from dofetilide block), less the hit threshold, % at 10 µM; Q12809; hit rate 0.51% among 310,000; CHO-hERG, FluxOR thallium flux, dofetilide IC70 present;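 active = activation above the mean of controls blocked by dofetilide plus 5 SD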;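 note: thallium influx through hERG after potassium depolarization seen as dye fluorescence rise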
KCC2 secondary – KCC2 (human) modulation, secondary assay; normalised thallium flux (F/F0 slope) at 10 µM; hit rate 15% among 3,700; AID 1713; HEK293-KCC2, thallium flux, FluoZin2 fluorescence; hits give high values; shares compounds with Cl transport mod;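 active = thallium flux slope above the same plate's solvent-only control mean plus 3 SD; inconclusive = the two replicate wells disagree; inactive = no significant difference from solvent-only control wells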
KCC2 bumet counter – bumetanide-insensitive thallium flux in KCC2 cells with ouabain, counter-screen | shares compounds with Cl transport mod | HEK293-KCC2 + bumetanide/ouabain, thallium flux FluoZin2; hits give high values | normalized thallium flux at 10 µM | hit rate 49% among 3,700 | AID 1714;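 active = thallium entry rate above the same plate's blocked-transporter control wells by more than 3 SD; inconclusive = the two repeat wells disagree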;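 note: raw slope of fluorescence over initial fluorescence between 10 and 20 s after thallium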
KCC2 sec2 – KCC2 (human) modulation, second secondary assay; shares compounds with Cl transport mod; HEK293-KCC2, thallium flux FluoZin2 fluorescence; actives lie on both sides; F/F0 rise rate, 10–20 s post-thallium; normalized thallium flux at 10 µM; hit rate 23% among 3,700; AID 1715;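 active = thallium flux slope more than 3 SD above or below the plate's solvent-only control mean, mostly below; inconclusive = the two repeat wells disagreed; inactive = no significant shift from solvent-only controls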
HEK293 Tl flux – parental HEK flux effect, counter-screen; shares compounds with Cl transport mod; HEK293 parental cells, thallium flux FluoZin2, ouabain; baseline-ratio fluorescence slope, 10–20 s after thallium; thallium flux rate (normalised fluorescence) at 10 µM; hit rate 46% among 3,700; AID 1716;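 active = thallium flux rate significantly above the same plate's solvent-only control wells, beyond their mean plus 3 SD; inconclusive = the two replicate wells gave conflicting results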
KCC2 retest ouab – confirmation of human KCC2 modulators with ouabain; shares compounds with Cl transport mod; HEK293-KCC2, thallium flux FluoZin2 fluorescence; bidirectional: low = inhibitor, high = activator; raw Tl+ flux slope (below DMSO = inhibition, above = activation) at 10 µM; hit rate 48% among 3,700; AID 1717;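 active = thallium flux slope beyond 3 SD from same-plate DMSO control mean in most replicates, usually higher, sometimes lower; inconclusive = repeat tests gave conflicting results; inactive = no significant difference from controls in most replicates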;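 note: slope of initial-normalized fluorescence between seconds 10 and 20 after thallium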
HEK counter2 – parental HEK flux effect, counter-screen 2; AID 1718; hit rate 33% among 3,700; thallium flux slope at 10 µM; HEK293 parental, thallium flux FluoZin-2 fluorescence slope; shares compounds with Cl transport mod;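 active = thallium flux slope above the same plate's solvent-control mean plus 3 SD in both duplicate wells; inconclusive = duplicate wells that disagreed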;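 note: run without ouabain in cells lacking the KCC2 cotransporter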
Numbers stand for hits; n = inactive; u = inconclusive; x = not tested or not shown.

SMILES | Cl transport mod | KCNQ1 act | KCNQ1 inh | KCNK9 inh | KCNK3 inh | hERG protect | KCC2 secondary | KCC2 bumet counter | KCC2 sec2 | HEK293 Tl flux | KCC2 retest ouab | HEK counter2
COc1ccc(S(=O)(=O)N2CCCCC2)cc1NC(=O)CSc1ncnc2ccccc12 | -3.3 | n | n | n | n | n | n | n | n | u | 0.015 | n
CCCN1C(=O)c2ccc(C(=O)Nc3nccs3)cc2C1=O | 6 | n | n | n | n | n | n | u | n | n | n | n
CCCCCn1c(=S)[nH]c2ncccc2c1=O | 57 | 20 | n | n | n | 12 | 0.038 | 0.12 | 0.046 | u | 0.094 | 0.036
CCOC(=O)c1ccc2c(c1)[nH]c(=S)n2CC | 4.03 | n | n | n | n | n | n | 0.0193 | n | 0.013 | u | 0.0158
CC(=O)Nc1ccc(N(C)S(C)(=O)=O)cc1 | n | n | n | n | n | n | x | x | x | x | x | x
CCOc1ccc(N=C2SC(C(=O)Nc3ccccc3C#N)C(N)=C2C(=O)Nc2ccc(Cl)cc2)cc1 (stereo not drawn) | n | n | n | n | n | n | x | x | x | x | x | x
CCc1ccc(OCC(=O)Nc2ccncc2)c(Br)c1 | x | n | n | n | n | n | x | x | x | x | x | x
Cc1cccc(NC(=S)NNc2ncc(C(F)(F)F)cc2Cl)c1 | 15.8 | n | n | n | n | n | n | 0.118 | n | 0.0272 | 0.0546 | 0.0139
O=C1c2ccccc2C(=O)N1c1ncccn1 | n | n | n | n | n | n | x | x | x | x | x | x
O=C(CSc1nnc(CNc2ccc(F)cc2)o1)c1ccccc1 | -3.8 | n | n | n | n | n | n | n | n | n | n | n
C[C@@H]1CC[C@H]2C(=O)N3[C@@H](CC[C@@H](C)[C@@H]3c3ccc(Br)cc3)C(=O)N2[C@H]1c1ccc(Br)cc1 | 5.3 | n | n | n | n | n | n | n | n | n | n | n
CCOC(=O)N1CCN(C(=O)c2ccc3c(=O)n(-c4ccc(OC)cc4)c(=S)[nH]c3c2)CC1 | -3.6 | n | n | n | n | n | n | n | n | u | n | n
O=C(NNS(=O)(=O)c1ccc(F)cc1)c1cccc(O)c1 | x | n | n | n | n | n | x | x | x | x | x | x
O=C(CCNc1ccc(F)c(Cl)c1)c1ccco1 | x | n | n | n | n | n | x | x | x | x | x | x
O=C(O)c1cccc(N2C(=S)N=C(Nc3ccccc3)C23CCCCC3)c1 | n | n | n | n | n | n | x | x | x | x | x | x
Cc1nn(Cc2c(F)c(F)c(F)c(F)c2F)c(C)c1NC(=O)c1ccc(COc2ccccc2Cl)o1 | -6.4 | n | n | n | n | n | n | n | n | n | 0.015 | n
COc1cc(NC(=O)c2ccc(COc3ccccc3Br)o2)cc(OC)c1OC | x | n | n | n | n | n | n | n | 0.0246 | 0.0061 | 0.0154 | n
CCOC(=O)C[N+](C)(C)CCOC1CC2CCC1(C)C2(C)C (stereo not drawn) | n | n | n | n | n | n | x | x | x | x | x | x
C=CCN1C(=O)c2ccccc2NC1c1cc(Br)cs1 (stereo not drawn) | x | n | n | n | n | n | x | x | x | x | x | x
CC(=O)Nc1sc(C)c(C)c1C(=O)OCC(=O)Nc1ccccc1 | x | x | x | x | n | x | x | x | x | x | x | x
